In ChEMBL document CHEMBL2062428, “Cyclooxygenase-1-selective inhibitors based on the (E)-2'-des-methyl-sulindac sulfide scaffold” (J Med Chem, 2012):
Activity calls are given as the source filed them. No cut-off for these calls is given here.

The molecules below were run against T1, Prostaglandin G/H synthase 1 (Ovis aries) (UniProt P05979) (assay: Inhibition of ovine COX-1 using [14C] arachidonic acid as substrate at 4 uM preincubated for 17 mins before substrate addition measured after 3 mins by thin-layer chromatographic analysis).
T1 sequence (whole entry): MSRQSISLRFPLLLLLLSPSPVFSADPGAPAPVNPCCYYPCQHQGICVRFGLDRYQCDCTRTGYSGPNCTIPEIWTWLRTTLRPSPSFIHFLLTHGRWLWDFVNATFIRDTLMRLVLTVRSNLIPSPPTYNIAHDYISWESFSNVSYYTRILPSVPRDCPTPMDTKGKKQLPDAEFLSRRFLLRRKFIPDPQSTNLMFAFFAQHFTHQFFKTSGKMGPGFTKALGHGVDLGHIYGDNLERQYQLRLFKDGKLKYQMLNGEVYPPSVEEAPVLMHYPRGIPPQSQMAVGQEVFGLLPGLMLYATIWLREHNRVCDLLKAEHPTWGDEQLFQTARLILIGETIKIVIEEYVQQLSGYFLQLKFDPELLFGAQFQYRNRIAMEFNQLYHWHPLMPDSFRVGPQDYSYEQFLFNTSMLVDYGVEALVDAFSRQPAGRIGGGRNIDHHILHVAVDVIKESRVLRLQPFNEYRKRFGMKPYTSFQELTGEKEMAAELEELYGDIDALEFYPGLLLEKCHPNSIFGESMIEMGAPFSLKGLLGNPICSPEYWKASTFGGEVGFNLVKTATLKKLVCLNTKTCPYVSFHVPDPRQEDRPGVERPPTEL
Procedure, shortened: (§1)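 Purified ovine COX-1 or murine COX-2 preincubated with a single 4 μM inhibitor concentration for 17 min. […] Reaction quenched; radioactive products extracted and quantified. Mean ± SEM of two experiments.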
`CCOC(=O)C(C)(C)C1=C/C(=C\c2cn(C)c3ccccc23)c2ccc(F)cc21` was tested, and the inhibition was 47%. `COC(=O)CC1=C/C(=C\c2ccc(SC)cc2)c2ccc(F)cc21` gave an inhibition of 39%. For `CCOC(=O)CC1=C/C(=C\c2ccc(C(=O)OCC)cc2)c2ccc(F)cc21`, the inhibition was 39%. For `O=C(O)CC1=C/C(=C\c2ccc(SC(F)(F)F)cc2)c2ccc(F)cc21`, the inhibition was 77%. Molecule `O=C(O)CC1=C/C(=C\c2ccc(S(=O)(=O)C(F)(F)F)cc2)c2ccc(F)cc21` has an inhibition of 34%. Molecule `CSc1ccc(/C=C2\C=C(CC(=O)NS(=O)(=O)c3ccc4ccccc4c3)c3cc(F)ccc32)cc1` has an inhibition of 74%. In the case of `CCOC(=O)C(C)(C)C1=C/C(=C\c2cnc(-c3ccccc3)nc2C)c2ccc(F)cc21`, the inhibition was 25%. Work on `CSc1ccc(/C=C2\C=C(CC(=O)NS(=O)(=O)c3ccc(F)cc3)c3cc(F)ccc32)cc1` yielded an inhibition of 44%. Molecule `O=C(O)CC1=C/C(=C\c2cnc(-c3ccccc3)nc2)c2ccc(F)cc21` has an inhibition of 35%. Molecule `Cc1ccc(/C=C2\C=C(CC(=O)O)c3cc(F)ccc32)cc1` has an inhibition of 52%. `CSc1ccc(/C=C2\C=C(CC(=O)NS(C)(=O)=O)c3cc(F)ccc32)cc1` gave an inhibition of 21%. With `O=C(O)CC1=C/C(=C\c2ccc(-c3ccc(C(F)(F)F)cc3)cc2)c2ccc(F)cc21` the inhibition was 31%. Molecule `O=C(O)CC1=C/C(=C\c2ccc(-c3ccc(F)nc3)cc2)c2ccc(F)cc21` has an inhibition of 27%. Work on `CCOC(=O)C(C)(C)C1=C/C(=C\c2ccc(-c3ccccc3)cc2)c2ccc(F)cc21` yielded an inhibition of 26%. `O=C(O)CC1=C/C(=C\c2cnc(C3CCCCC3)nc2)c2ccc(F)cc21` was tested, and the inhibition was 45%. Work on `COc1ccc(S(=O)(=O)NC(=O)CC2=C/C(=C\c3ccc(SC)cc3)c3ccc(F)cc32)cc1` yielded an inhibition of 58%. Molecule `O=C(O)CC1=C/C(=C\c2ccc(F)c3ccccc23)c2ccc(F)cc21` has an inhibition of 61%. For `O=C(O)CC1=C/C(=C\c2cccc(-c3cccs3)n2)c2ccc(F)cc21`, the inhibition was 15%. In the case of `COc1ccc(/C=C2\C=C(CC(=O)O)c3cc(F)ccc32)cc1`, the inhibition was 62%. `O=C(O)CC1=C/C(=C\c2ccc3ccccc3c2)c2ccc(F)cc21` gave an inhibition of 75%. Work on `COc1ccc(-c2cccc(/C=C3\C=C(CC(=O)O)c4cc(F)ccc43)n2)cc1` yielded an inhibition of 35%. For `O=C(O)CC1=C/C(=C\c2ccc(-c3ccccc3)nc2)c2ccc(F)cc21`, the inhibition was 55%. `CC(C(=O)O)C1=C/C(=C\c2ccc(-c3ccccc3)cc2)c2ccc(F)cc21` (stereo not given) gave an inhibition of 30%. Molecule `CSc1ccc(/C=C2\C=C(CC(=O)NS(=O)(=O)c3ccc(OC(F)(F)F)cc3)c3cc(F)ccc32)cc1` has an inhibition of 47%. `CC(C)(C)Oc1ccc(/C=C2\C=C(CC(=O)O)c3cc(F)ccc32)cc1` showed an inhibition of 17%. Molecule `CSc1ccc(/C=C2\C=C(C(C)(C)C(=O)O)c3cc(F)ccc32)cc1` has an inhibition of 17%. `CSc1ccc(/C=C2\C=C(CC(=O)NS(=O)(=O)c3ccc(Cl)s3)c3cc(F)ccc32)cc1` was tested, and the inhibition was 59%. `O=C(O)CC1=C/C(=C\c2ccccc2)c2ccc(F)cc21` gave an inhibition of 74%. With `O=C(O)CC1=C/C(=C\c2ccc(C(=O)O)cc2)c2ccc(F)cc21` the inhibition was 43%. In the case of `O=C(O)CC1=C/C(=C\c2ccc(-c3ccc(F)cc3)cc2)c2ccc(F)cc21`, the inhibition was 33%.

Each molecule was assayed against T2, Prostaglandin G/H synthase 2 (Mus musculus) (UniProt Q05769) (assay: Inhibition of mouse COX-2 using [14C] arachidonic acid as substrate at 4 uM preincubated for 17 mins before substrate addition measured after 3 mins by thin-layer chromatographic analysis).
T2 sequence (whole entry): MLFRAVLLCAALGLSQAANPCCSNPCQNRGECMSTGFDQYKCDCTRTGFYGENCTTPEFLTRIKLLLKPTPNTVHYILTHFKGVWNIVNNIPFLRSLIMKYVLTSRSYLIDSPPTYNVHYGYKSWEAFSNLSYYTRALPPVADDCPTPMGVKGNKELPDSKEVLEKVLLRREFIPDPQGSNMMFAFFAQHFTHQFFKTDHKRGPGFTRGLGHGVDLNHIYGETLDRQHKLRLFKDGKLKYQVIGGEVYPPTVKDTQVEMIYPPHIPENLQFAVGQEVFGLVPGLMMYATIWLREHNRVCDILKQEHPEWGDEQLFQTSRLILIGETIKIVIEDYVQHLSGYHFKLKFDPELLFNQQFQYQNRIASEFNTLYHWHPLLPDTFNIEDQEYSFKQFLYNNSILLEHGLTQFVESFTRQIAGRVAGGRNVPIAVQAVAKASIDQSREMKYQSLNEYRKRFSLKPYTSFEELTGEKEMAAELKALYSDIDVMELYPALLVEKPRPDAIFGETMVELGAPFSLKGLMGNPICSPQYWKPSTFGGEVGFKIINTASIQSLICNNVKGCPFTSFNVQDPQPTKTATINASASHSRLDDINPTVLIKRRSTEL
Procedure, shortened: as §1
For `CCOC(=O)C(C)(C)C1=C/C(=C\c2cn(C)c3ccccc23)c2ccc(F)cc21`, the inhibition was 22%. In the case of `COC(=O)CC1=C/C(=C\c2ccc(SC)cc2)c2ccc(F)cc21`, the inhibition was 9%. For `CCOC(=O)CC1=C/C(=C\c2ccc(C(=O)OCC)cc2)c2ccc(F)cc21`, the inhibition was 0%. Work on `O=C(O)CC1=C/C(=C\c2ccc(SC(F)(F)F)cc2)c2ccc(F)cc21` yielded an inhibition of 35%. With `O=C(O)CC1=C/C(=C\c2ccc(S(=O)(=O)C(F)(F)F)cc2)c2ccc(F)cc21` the inhibition was 16%. In the case of `CSc1ccc(/C=C2\C=C(CC(=O)NS(=O)(=O)c3ccc4ccccc4c3)c3cc(F)ccc32)cc1`, the inhibition was 26%. Molecule `CCOC(=O)C(C)(C)C1=C/C(=C\c2cnc(-c3ccccc3)nc2C)c2ccc(F)cc21` has an inhibition of 9%. For `CSc1ccc(/C=C2\C=C(CC(=O)NS(=O)(=O)c3ccc(F)cc3)c3cc(F)ccc32)cc1`, the inhibition was 20%. Work on `O=C(O)CC1=C/C(=C\c2cnc(-c3ccccc3)nc2)c2ccc(F)cc21` yielded an inhibition of 8%. `Cc1ccc(/C=C2\C=C(CC(=O)O)c3cc(F)ccc32)cc1` showed an inhibition of 13%. `CSc1ccc(/C=C2\C=C(CC(=O)NS(C)(=O)=O)c3cc(F)ccc32)cc1` was tested, and the inhibition was 7%. With `O=C(O)CC1=C/C(=C\c2ccc(-c3ccc(C(F)(F)F)cc3)cc2)c2ccc(F)cc21` the inhibition was 15%. Work on `O=C(O)CC1=C/C(=C\c2ccc(-c3ccc(F)nc3)cc2)c2ccc(F)cc21` yielded an inhibition of 10%. `CCOC(=O)C(C)(C)C1=C/C(=C\c2ccc(-c3ccccc3)cc2)c2ccc(F)cc21` gave an inhibition of 2%. Molecule `O=C(O)CC1=C/C(=C\c2cnc(C3CCCCC3)nc2)c2ccc(F)cc21` has an inhibition of 25%. With `COc1ccc(S(=O)(=O)NC(=O)CC2=C/C(=C\c3ccc(SC)cc3)c3ccc(F)cc32)cc1` the inhibition was 8%. For `O=C(O)CC1=C/C(=C\c2ccc(F)c3ccccc23)c2ccc(F)cc21`, the inhibition was 22%. Work on `O=C(O)CC1=C/C(=C\c2cccc(-c3cccs3)n2)c2ccc(F)cc21` yielded an inhibition of 28%. Work on `COc1ccc(/C=C2\C=C(CC(=O)O)c3cc(F)ccc32)cc1` yielded an inhibition of 22%. `O=C(O)CC1=C/C(=C\c2ccc3ccccc3c2)c2ccc(F)cc21` showed an inhibition of 34%. With `COc1ccc(-c2cccc(/C=C3\C=C(CC(=O)O)c4cc(F)ccc43)n2)cc1` the inhibition was 56%. In the case of `O=C(O)CC1=C/C(=C\c2ccc(-c3ccccc3)nc2)c2ccc(F)cc21`, the inhibition was 5%. In the case of `CC(C(=O)O)C1=C/C(=C\c2ccc(-c3ccccc3)cc2)c2ccc(F)cc21` (stereo not given), the inhibition was “inactive”. `CSc1ccc(/C=C2\C=C(CC(=O)NS(=O)(=O)c3ccc(OC(F)(F)F)cc3)c3cc(F)ccc32)cc1` was tested, and the inhibition was 32%. For `CC(C)(C)Oc1ccc(/C=C2\C=C(CC(=O)O)c3cc(F)ccc32)cc1`, the inhibition was 5%. `CSc1ccc(/C=C2\C=C(C(C)(C)C(=O)O)c3cc(F)ccc32)cc1` gave an inhibition of 16%. In the case of `CSc1ccc(/C=C2\C=C(CC(=O)NS(=O)(=O)c3ccc(Cl)s3)c3cc(F)ccc32)cc1`, the inhibition was 34%. Work on `O=C(O)CC1=C/C(=C\c2ccccc2)c2ccc(F)cc21` yielded an inhibition of 34%. For `O=C(O)CC1=C/C(=C\c2ccc(C(=O)O)cc2)c2ccc(F)cc21`, the inhibition was 0%. `O=C(O)CC1=C/C(=C\c2ccc(-c3ccc(F)cc3)cc2)c2ccc(F)cc21` showed an inhibition of 16%.
